Screening results (PubChem)
Compounds with a hit are over-represented: about 1.7% of the library has one in this group of screens.
Cneo AK release: Cryptococcus neoformans lysis via adenylate kinase release | actives 0.2% (n = 360,000) | C. neoformans lysis, adenylate kinase release luminescence, 4 h; normalised: neutral wells 0, clomiphene wells 100 | lysis activity, % at 15 µM;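 active = mean lysis activity across replicates of at least 80%, whatever share of replicates individually reach that level; inactive = mean lysis activity below 80%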
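Material – log-phase Cryptococcus neoformans yeast cells · Input – 5 × 10^6 yeast cells/mL · Medium – fresh YPD growth medium · Doses – single compound concentration per well · Timing – static 4 h at 37 °C with compound, 1 h detection · Detection – adenylate kinase release luminescence · Read-out – signal increase indicating cell lysis · Control set – Clomiphene as positive lysis control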
Ecoli rRNA inh: inhibitors of bacterial rRNA selective over humanized ribosomes; E. coli WT GFP vs humanized-ribosome RFP mutants, fluorescence, 24 h; active compounds read low; DMSO median 0, no signal -100; AID 720706; actives 1.6% (n = 350,000); GFP signal change (wild-type ribosome), % (test concentration not listed);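 active = significant combined selectivity score with lowered wild-type GFP, culture density cut under 30%, mutant RFP and density less affected; inactive = any of these conditions unmet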
CFTR F508del cor: correctors of CFTR F508del function in bronchial epithelial cells. AID 720511. CFBE cells, YFP halide quenching; stimulated with forskolin plus potentiator P3; % fluorescence drop versus neutral controls. activity (quench increase), % at 7.58 µM. actives 0.36% (n = 350,000);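 active = mean added fluorescence quench of at least 8% versus neutral control, with both replicates also reaching 8%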;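 also: cells transiently co-express mutant CFTR-F508del with the halide-sensitive YFP; corrector assay measuring rescue of mutant channel to the surface after 24 h compound exposure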
CaV13 ICDI inh: Primary screen for inhibitors of IQ motif and Ca2+-dependent inactivation inhibitor domain binding in CACNA1D, Förster resonance energy transfer in living cells, …. HEK cells, CFP/YFP FRET ICDI-IQ, plate reader, 10 min; percent FRET-ratio fall versus neutral wells. inhibition, % at 12.3 µM. actives 0.098% (n = 340,000). AID 743397;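 active = mean replicate inhibition of at least 30% and at least 1% of replicates passing that level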;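 also: 0% = median of the neutral control wells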
* = called active by the depositor; . = no result shown; + = active, no number.

SMILES	Cneo AK release	Ecoli rRNA inh	CFTR F508del cor	CaV13 ICDI inh
C[C@@H]1CN([C@@H](C)CO)C(=O)Cc2cc(NC(=O)Cc3cn(C)c4ccccc34)ccc2O[C@@H]1CN(C)C(=O)Nc1ccc(F)cc1	.	1	-2	.
O=S(=O)(NCC1CCCO1)c1ccc(-c2ccc(Cl)cc2)cc1 (stereo not drawn)	.	-25*	0	2
CCC(=O)N1C(C(=O)NCc2ccc(OC)cc2)CSC1c1ccc(OC)cc1 (stereo not drawn)	0	-4	1	45*
CCOC(=O)C1=CN(CC)S(=O)(=O)NC1c1ccccc1 (stereo not drawn)	1	14	3	-4
O=C(CC(=O)c1cccs1)c1ccncc1	-6	-22*	-4	-10
COc1cc([N+](=O)[O-])ccc1NC(=S)NNC(=O)CCC(=O)Nc1ccccc1Cl	-6	-17*	2	.
CC(C)NC(=O)N(C)C[C@H]1Oc2ccccc2CC(=O)N(C)C[C@H]1C	.	0	.	.
COc1ccccc1-c1cc(C(=O)NN)[nH]n1	-1	-20*	-1	-1
COc1cc(/C=C/C(=O)c2ccccc2O)cc(OC)c1OC	-1	-17*	0	.
O=C(N[C@@H]1CC[C@@H](CCn2cc(-c3ccccn3)nn2)O[C@@H]1CO)c1ccc(F)cc1	78	-2	-4	.
COc1ccc(C(=O)c2cn[nH]c2-c2cc(C)ccc2O)cc1	-1	-16*	-2	-21
O=C(NC1CCCCC1)[C@H]1[C@H](CO)[C@H]2Cn3c(cccc3=O)[C@@H]1N2CC1CCCC1	.	1	-3	.
O=C(c1cc(COc2c(F)cccc2F)on1)N1CCc2ccccc2C1	1	-23*	0	-2
CC(C)NC(=O)N(C)C[C@@H]1Oc2c(NS(=O)(=O)c3ccc(Cl)cc3)cccc2C(=O)N([C@@H](C)CO)C[C@H]1C	0	0	-3	.
C[C@@H]1CN([C@H](C)CO)C(=O)c2cc(C#Cc3ccccc3F)cnc2O[C@H]1CN(C)C	1	5	3	.
O=C(CNc1ccc(Br)cc1)c1ccc(O)cc1	.	-45*	-5	-2
C[C@@H]1CCCCO[C@H](CN(C)S(=O)(=O)c2cn(C)cn2)[C@@H](C)CN([C@@H](C)CO)C(=O)c2cc(NC(=O)Nc3ccccc3)ccc2O1	.	0	.	.
COc1ccc(C)cc1NC(=O)CNC(c1ccccc1)c1ccc(C)cc1 (stereo not drawn)	1	-2	13*	-4
C/C=C/c1ccc(C2[C@H]3CNC[C@@H]2N3Cc2ccccc2C(F)(F)F)cc1 (stereo partly drawn)	.	-5	.	.
COCC#Cc1ccc([C@H]2[C@@H](CO)N3C(=O)CN(C(=O)Nc4cc(F)ccc4F)C[C@@H]23)cc1	.	5	.	.
Cc1cccc(C)c1Nc1c(-c2ccc(N3CCOCC3)cc2)nc2ncccn12	-1	-25*	1	-9
Cn1c(SCC(=O)N(Cc2ccccc2)C(C)(C)C)nc2ccccc21	6	-31*	1	-8
COc1ccc(N2CCN(C(=O)C(=O)c3cccc([N+](=O)[O-])c3)CC2)cc1	.	-4.6*	2	-5
O=C(O)CCCc1ccc2ccc3cccc4ccc1c2c34	-6	-10	1	-12
COc1ccccc1C(=O)Nc1c(C(=O)N(CCN(C)C)Cc2ccco2)oc2ccccc12	3	-40*	1	-5
SMILES	Cneo AK release	Ecoli rRNA inh	CFTR F508del cor	CaV13 ICDI inh
COc1ccc(S(=O)(=O)N[C@@H]2CC[C@@H](CC(=O)O)O[C@@H]2CO)cc1	48	2	0	.
COc1ccccc1Cc1c(-c2ccc(OC)c(OC)c2)nc2ccc(Br)cn12	4	-4	0	-7
COC(=O)C1=C2CC[C@H](CO)NC(=O)N[C@H](Cc3ccccc3)C(=O)NCc3cn(nn3)C[C@H](Cc3ccccc3)NC(=O)c3oc(c(C(=O)OC)c3C(=O)OC)CC[C@H](CO)NC(=O)N[C@H](Cc3ccccc3)C(=O)NCc3cn(nn3)C[C@H](Cc3ccccc3)NC(=O)C(=C1C(=O)OC)O2	5	.	0	.
CN(CC(=O)Nc1cccc(F)c1)C(=O)c1ccccc1Sc1ccccc1C#N	1	-12	0	-2
COc1ccc(N2CCN(S(=O)(=O)c3ccc(OC)cc3)CC2)cc1	-2	3	1	-9
CC(C)NC(=O)Nc1cccc2c1O[C@@H](CN(C)S(=O)(=O)c1cn(C)cn1)[C@H](C)CN([C@H](C)CO)C2=O	6	3	0	.
COc1ccc(CN(C)C[C@H]2Oc3c(NS(=O)(=O)c4cn(C)cn4)cccc3C(=O)N([C@H](C)CO)C[C@H]2C)cc1	-1	4	1	.
CC1=C(C(=O)N2CCN(c3cc(C)ccc3C)CC2)C2(CCCCC2)OC1=O	2	9	1	47*
O=C(Nc1ccccc1)N[C@@H]1CC[C@@H](CCNC(=O)c2ccccc2F)O[C@H]1CO	107*	2	3	.
CC(C)Oc1ccc(CCc2n[nH]c(=S)n2-c2ccccc2)cc1	-1	-21*	-1	-1
C[C@@H]1CN([C@@H](C)CO)S(=O)(=O)c2ccc(-c3cccnc3)cc2O[C@@H]1CN(C)C(=O)c1cccc(F)c1	2	-4	0	.
C[C@@H]1CCCCO[C@H](CN(C)S(=O)(=O)c2cccs2)[C@H](C)CN([C@H](C)CO)C(=O)c2cc(NC(=O)Nc3ccccc3)ccc2O1	-2	1	0	.
NNC(=O)c1cc2cc(OC(F)(F)F)ccc2[nH]1	.	-25	2	-6
COc1ccccc1CNC(=S)NCc1ccc(Cl)cc1	137*	-32	-2	-11
COc1ccccc1NS(=O)(=O)c1cc(C(=O)Nc2ccc(S(=O)(=O)Nc3onc(C)c3C)cc2)ccc1C	-3	-21*	2	-13
COc1ccc(S(=O)(=O)N2CCOC2CNC(=O)C(=O)NCCc2c[nH]c3ccccc23)cc1 (stereo not drawn)	-1	-1	-1	-4
CCOc1cc(/C=C2\SC(=S)N(C(C(=O)O)c3ccccc3)C2=O)ccc1O (stereo not drawn)	-3	-52	14*	-29
CC(=O)N[C@H]1[C@H](O/N=[N+](\[O-])N2CCCC2)OC(CO)[C@@H](O)[C@@H]1O (stereo partly drawn)	-2	.	2	.
O=C(Cc1ccc(Cl)cc1)Nc1ccc(S(=O)(=O)Nc2cnc3ccccc3n2)cc1	.	-34*	3	4
O=c1c2ccccc2n(CC(O)CN2CCCCC2)c2ccccc12 (stereo not drawn)	8	3	2	+
Cc1cccc(NC(=O)/C(C#N)=C\c2cc(C)n(-c3ccc(C(=O)O)cc3)c2C)c1	.	-28*	.	7
COCC(=O)Nc1ccc2c(c1)[C@H]1C[C@@H](CC(=O)NCc3cc(F)ccc3F)O[C@@H](CO)[C@H]1O2	-9	-1	-3	.
